# Source: PubChem BioAssay (The Scripps Research Institute Molecular Screening Center)
# In the library only some 2.4% were active in any assay of this set; here they are far more common.
# NPY Y2 blocker = blocks the human neuropeptide Y Y2 receptor. inhibition, % at 2.7 µM. AID 793. 140,000 tested, 0.99% active. NPY-Y2 expressing cells, antagonist mode; in the data active = inhibition above about 17%;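 also: 0% = vehicle with agonist challenge and 100% = reference antagonist with challenge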
# Target sequence (P49146 whole entry, looked up): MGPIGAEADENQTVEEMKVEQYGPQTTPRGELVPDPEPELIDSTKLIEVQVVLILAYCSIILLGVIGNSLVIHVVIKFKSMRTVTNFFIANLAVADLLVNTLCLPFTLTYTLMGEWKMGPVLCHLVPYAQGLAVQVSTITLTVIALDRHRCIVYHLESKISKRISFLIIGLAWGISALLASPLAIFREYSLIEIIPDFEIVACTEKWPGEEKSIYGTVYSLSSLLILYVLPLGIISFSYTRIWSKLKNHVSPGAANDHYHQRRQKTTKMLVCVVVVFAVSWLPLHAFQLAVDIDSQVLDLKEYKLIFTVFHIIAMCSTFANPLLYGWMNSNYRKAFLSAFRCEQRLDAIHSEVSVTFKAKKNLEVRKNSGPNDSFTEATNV
# S1P4 antagonist = antagonists of human S1P4 receptor. O95977. S1P4-expressing cells, antagonist mode, reporter read-out. inhibition, % at 4.98 µM. 220,000 tested, 0.26% active; in the data active = inhibition above about 29%;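 also: 0% = wells stimulated with agonist and 100% = vehicle wells without agonist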
# NPY Y1 blocker = blocks the human neuropeptide Y Y1 receptor. P25929. HEK293-CNG Y1 cells, membrane potential fluorescence; NPY at EC95, then isoproterenol. AID 1040. 200,000 tested, 1% active. inhibition, % at 3.6 µM;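 active = inhibition above the campaign mean inhibition of all tested compounds plus 3 SD, cut at about 20% in these data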;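 also: 0% = DMSO wells given NPY plus isoproterenol and 100% = isoproterenol alone without NPY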
#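 System: HEK293 cells with Y1 receptor plus CNG channel / Probe or stimulus: NPY 25 nM then isoproterenol 1 µM plus Ro 20-1724 25 µM / Compound: one concentration, 3.6 µM, in 0.4% DMSO / Schedule: compound incubation 1 h at room temperature, readout 45 min post-stimulation / Measured by: membrane potential fluorescence / Read-out: % inhibition of NPY effect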
# NPY-Y2 PAM-ag = potentiators or agonists of human neuropeptide Y receptor Y2 | cells expressing NPY-Y2, potentiator/agonist read-out | activation, % at 3.6 µM | 220,000 tested, 0.45% active | AID 1359; in the data active = activation above about 27%;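 also: cells stimulated with NPY near EC25 plus isoproterenol at EC100; 0% = vehicle plus submaximal agonist and 100% = vehicle plus saturating agonist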
# NPY-Y1 PAM-ag = potentiators or agonists of human neuropeptide Y receptor Y1. 220,000 tested, 0.37% active. P25929. activation, % at 3.6 µM. NPY-Y1 expressing cells, potentiator/agonist activation; in the data active = activation above about 33%, passing the limit was not always enough;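 also: cells stimulated with NPY at EC10 then isoproterenol at EC100; 0% = low agonist plus stimulus and 100% = saturating agonist plus stimulus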
# S1P4 agonist = agonists of human S1P4 receptor | O95977 | S1P4-expressing cell line, agonist reporter assay | activation, % at 4.98 µM | 220,000 tested, 0.35% active | AID 1509; in the data active = activation above about 11%;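 also: 0% = DMSO vehicle and 100% = reference agonist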
# NPY1 antag ctr = counter-screen for NPY-Y2 antagonists: human NPY-Y1 antagonism; 710 tested, 19% active; inhibition, % at 3.6 µM; shares compounds with NPY Y2 blocker; cell-based NPY-Y1 antagonism counterscreen; in the data active = inhibition above about 20%;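 also: cells challenged with NPY then isoproterenol with cAMP sensed through a CNG channel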
# NPY-Y2 ant conf = confirmation of human neuropeptide Y receptor Y2 antagonists | 710 tested, 32% active | shares compounds with NPY Y2 blocker | inhibition, % at 2.8 µM | HEK293 NPY-Y2 CNG channel, membrane potential fluorescence;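 active = mean inhibition of triplicate wells above the hit cutoff set in the primary screen, cut at about 17% in these data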;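 also: 0% = DMSO with NPY challenge and 100% = BIIE0246 high control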
# Active calls of the source: *; / = no result shown.
SMILES,NPY Y2 blocker,S1P4 antagonist,NPY Y1 blocker,NPY-Y2 PAM-ag,NPY-Y1 PAM-ag,S1P4 agonist,NPY1 antag ctr,NPY-Y2 ant conf
CN(C)S(=O)(=O)c1ccc(N2CCCC2)c(C(=O)NC(c2ccccc2)c2ccccc2)c1,23*,8,13,-15,8,-1,16,9
C(=C\c1ccccc1)/CSc1nnc(-c2ccncc2)n1Cc1ccco1,1,-13,-1,6,-20,0,/,/
c1ccc(N2CCN(c3nc(NCc4ccco4)c4ccccc4n3)CC2)cc1,19*,-1,12,32*,-7,-5,9,7
Cc1ccccc1OCC(=O)Nc1ccc2c(c1)C(=O)c1ccccc1C2=O,3,-20,0,14,-10,0,/,/
CCOc1ccc(-n2c(-c3ccccc3)nnc2-c2ccccc2)cc1,21*,12,10,-24,-32,-1,7,15
O=C(Nc1ccccc1)OCc1cc(-c2ccccc2Cl)on1,22*,-11,16,-19,-10,0,19,18*
COc1cccc(-c2nnc3sc(-c4ccc(C)cc4)nn23)c1,26*,-6,1,0,9,4,15,8
CC1CCCN(C(=O)CSc2nnc(-c3c[nH]c4ccccc34)o2)C1 (centres undefined),23*,-10,8,-15,-6,1,6,6
CN(C)c1ccc(/C=N/NC(=O)Cn2nnc3ccccc32)cc1,2,1,11,1,-21,1,/,/
C/C(CC(=O)N(C(C)C)C(C)C)=N\NC(=O)c1ccccc1Br,4,-13,-4,6,-15,1,/,/
Cc1cc(C(=O)Cn2nnc(-c3ccc(Cl)cc3)n2)c(C)n1CC1CCCO1 (centres undefined),20*,-10,14,-3,-32,-1,17,7
CCn1c(=N)n(CC(O)COc2cccc(C)c2)c2ccccc21 (centres undefined),21*,-12,20*,-10,-43,-1,/,/
N/C(=N\OC(=O)/C=C/c1ccccc1)c1ccc(Cl)cc1,/,15,/,-10,-12,0,/,/
Cc1cc2ncn(C(=O)c3c(-c4ccccc4)noc3C)c2cc1C,20*,-7,8,-2,-5,0,9,9
CCN(CC)c1ccc(C(=O)OCC(=O)Nc2ccccc2-c2ccccc2)cc1,21*,-11,6,0,-29,2,12,11
Nc1c2c(nc3sc4c(c13)CCCC4)CCCCCC2,19*,3,7,0,-10,-1,14,18*
O=C(N=C1N=C2C=CC(Br)=CN2Cc2ccccc21)c1ccc([N+](=O)[O-])cc1[N+](=O)[O-],/,23,/,-8,13,0,/,/
Cc1cc(C)c2sc(N(CCN(C)C)C(=O)c3c(F)cccc3F)nc2c1,/,-8,-6,-4,-7,-1,/,/
O=C(COC(=O)c1cc(=O)[nH]c(=O)[nH]1)Nc1cccc(S(=O)(=O)N2CCOCC2)c1,/,-8,1,-13,11,1,/,/
O=C(Cn1nc(CNc2ccc(Cl)cc2)[n+]2c1CCCCC2)c1ccccc1,0,-16,1,-2,-10,3,/,/
CCCOc1ccc(C2(C(=O)O)CCCC2)cc1,44*,-13,7,-2,1,0,8,6
CCOc1ccc(N(C(=O)c2cnsn2)C(C(=O)NC2CCCCC2)c2ccncc2)cc1 (centres undefined),20*,-10,34*,12,-27,0,/,/
COc1ccc(C2=NN(c3ccccc3)C(c3cn(CCC(=O)O)nc3-c3ccccc3)C2)cc1 (centres undefined),/,-13,-2,8,8,1,/,/
COCCn1c(SCC(=O)Nc2cccc(C)n2)nnc1-c1ccco1,/,-5,-1,-6,14,0,/,/
CC(C)NC(=O)COC(=O)CNC(=O)c1cc(Cl)cc([N+](=O)[O-])c1,5,-7,2,-7,-2,-2,/,/
SMILES,NPY Y2 blocker,S1P4 antagonist,NPY Y1 blocker,NPY-Y2 PAM-ag,NPY-Y1 PAM-ag,S1P4 agonist,NPY1 antag ctr,NPY-Y2 ant conf
COc1ccccc1NS(=O)(=O)c1cccc(NC(=O)Nc2ccccc2)c1,-3,-27,-5,16,21,0,/,/
N=c1c(C(=O)NCc2ccccc2)cc2c(=O)n3ccccc3nc2n1Cc1ccco1,23*,9,10,6,5,2,6,5
COC(=O)c1ccc(C2C(Oc3ccccc3)C(=O)N2CCc2ccc(F)cc2)cc1 (centres undefined),24*,-6,19,-20,21,-1,30*,14
CCOC(=O)Nc1sc(C)nc1-c1ccccc1,4,7,7,-14,9,-2,/,/
Cc1ccc(N(CC(=O)NC(C)(C)C)C(=O)CS(=O)CC(=O)Nc2ccc3c(c2)OCO3)cc1 (centres undefined),/,-24,9,-11,-2,-1,/,/
O=C(COC(=O)/C=C/c1ccc(Cl)cc1)Nc1ccccc1-c1ccccc1,22*,-10,-2,10,5,0,20,17*
CC(=O)N1C(C)(C)CC(=NOC(=O)c2ccc(C)cc2)CC1(C)C,/,-14,-3,-4,12,0,/,/
CN1CCN(C(=S)c2cn(Cc3ccc(Br)cc3)c3ccccc23)CC1,/,1,11,-19,-14,0,/,/
CCn1c(SCc2ccccc2Cl)nc2nc3c(cc2c1=O)CCCC3,18*,-5,3,-2,-52,-2,9,14
Cc1ccc(-n2cc(CN3CCNC(=O)CC3)c(-c3cccc(C)c3)n2)cc1,/,-14,1,3,11,0,/,/
O=[N+]([O-])c1ccc(-c2csc3[n+]2CCS3)cc1,23*,8,20,-11,-10,-2,5,4
Cc1ccc(/C=C/C(=O)N2CCN(c3cccc(C(F)(F)F)c3)CC2)cc1,21*,-7,10,-14,3,0,21*,14
COc1ccc(Nc2nc(N)c([N+](=O)[O-])c(NCCO)n2)cc1,/,9,/,24,20,0,/,/
O=C(NC1CCCCC1)C(c1ccccc1)N(Cc1ccc2c(c1)OCO2)C(=O)c1cnsn1 (centres undefined),26*,10,12,-11,-43,1,16,12
CCN(CC)CCCN1C(=O)c2oc3ccccc3c(=O)c2C1c1cccc(OC)c1OC (centres undefined),19*,-28,-2,-3,-7,0,0,3
Cc1ccc(C(=O)N/C(=C\c2cccs2)C(=O)NCCCn2ccnc2)cc1,-1,-2,-3,11,0,-1,/,/
CC1CC(=O)NN=C1c1cccs1 (centres undefined),/,12,/,-50,-44,1,/,/
C[C@H](NC(=O)OC(C)(C)C)C(=O)N/N=C/c1ccc2nccnc2c1,/,-2,/,-8,19,1,/,/
CCOC(=O)N1CCN(C(=O)C2CC(c3cc(OC)ccc3OC)=NO2)CC1 (centres undefined),3,-6,1,-14,12,1,/,/
